# Measured values as given in ChEMBL document CHEMBL1138477, “8-(4-Methoxyphenyl)pyrazolo[1,5-a]-1,3,5-triazines: selective and centrally active corticotropin-releasing factor receptor-1 (CRF1) antagonists” (J Med Chem, 2009).
# Calls of active or inactive are those of the source. The rule behind the calls is not given here.
# How the values were obtained:
# [1] = target: T1, Corticotropin-releasing factor receptor 1 (Rattus norvegicus, UniProt P35353); test: Antagonist activity at CRF1 receptor in rat brain homogenates assessed as inhibition of CRF-stimulted cAMP production; assay type: functional, tissue-based
# T1 sequence (P35353 whole entry): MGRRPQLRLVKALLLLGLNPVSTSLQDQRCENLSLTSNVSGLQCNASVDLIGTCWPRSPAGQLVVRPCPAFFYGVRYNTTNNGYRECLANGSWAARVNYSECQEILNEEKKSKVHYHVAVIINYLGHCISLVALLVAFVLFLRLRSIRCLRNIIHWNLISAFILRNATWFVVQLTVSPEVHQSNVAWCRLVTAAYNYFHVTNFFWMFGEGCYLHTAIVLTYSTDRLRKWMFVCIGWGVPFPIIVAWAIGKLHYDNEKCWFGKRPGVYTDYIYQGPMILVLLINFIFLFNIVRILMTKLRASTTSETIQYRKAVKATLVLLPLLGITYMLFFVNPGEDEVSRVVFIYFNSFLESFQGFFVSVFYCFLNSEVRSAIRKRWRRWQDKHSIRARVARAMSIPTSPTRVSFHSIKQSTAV
# Outline: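 Rat cortical homogenate (0.8 mg original wet weight tissue) incubated 10 min at 37 °C in 100 mM Tris-HCl pH 7.4, 10 mM MgCl2, 0.4 mM EGTA, 0.1% BSA, 1 mM IBMX, creatine phosphate/phosphocreatine kinase, 100 nM ovine-CRF; started with 1 mM ATP/[32P]ATP; [32P]cAMP separated on Dowex and alumina columns, [3H]cAMP recovery marker; n = 3.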
# Canis familiaris = test: Ex vivo displacement of [125I]Tyr0-ovine CRF from CRF1 receptor in dog at 5 mg/kg, po measured in plasma after 2 hrs; assay type: functional; settings: Canis lupus familiaris
# Outline: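 Beagle dogs given 5 mg/kg po (free base), in Labrafil or Tween-80/0.5% methylcellulose 1:99; plasma drawn 2 and 10 h postdose, diluted 10-fold in binding buffer, and tested for inhibition of 125I-Tyr0-ovine-CRF binding to rat receptors; mean ± SD, n = 3.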
# [2] = target: T2, Corticotropin-releasing factor receptor 2 (Homo sapiens) (UniProt Q13324); test: Antagonist activity at human cloned CRF2alpha receptor expressed in HEK293 cells; assay type: functional, cell-based
# T2 sequence (whole entry): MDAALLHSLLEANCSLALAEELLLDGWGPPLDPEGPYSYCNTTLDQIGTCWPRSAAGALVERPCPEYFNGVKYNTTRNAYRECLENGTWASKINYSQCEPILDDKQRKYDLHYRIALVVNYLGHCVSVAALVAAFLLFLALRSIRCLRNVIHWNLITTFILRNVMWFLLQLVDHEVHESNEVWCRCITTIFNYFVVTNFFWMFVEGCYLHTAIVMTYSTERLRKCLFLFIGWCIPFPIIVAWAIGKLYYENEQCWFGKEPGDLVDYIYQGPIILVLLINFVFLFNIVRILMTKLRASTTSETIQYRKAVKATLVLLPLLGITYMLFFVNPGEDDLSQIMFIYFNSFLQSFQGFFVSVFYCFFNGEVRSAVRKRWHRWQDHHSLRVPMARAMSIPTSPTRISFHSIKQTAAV
# [3] = target: T3, Corticotropin-releasing factor receptor 1 (Homo sapiens, UniProt P34998); test: Binding affinity to CRF1 receptor in human IMR32 cells; assay type: cell-based, IMR-32
# T3 sequence (P34998 whole entry): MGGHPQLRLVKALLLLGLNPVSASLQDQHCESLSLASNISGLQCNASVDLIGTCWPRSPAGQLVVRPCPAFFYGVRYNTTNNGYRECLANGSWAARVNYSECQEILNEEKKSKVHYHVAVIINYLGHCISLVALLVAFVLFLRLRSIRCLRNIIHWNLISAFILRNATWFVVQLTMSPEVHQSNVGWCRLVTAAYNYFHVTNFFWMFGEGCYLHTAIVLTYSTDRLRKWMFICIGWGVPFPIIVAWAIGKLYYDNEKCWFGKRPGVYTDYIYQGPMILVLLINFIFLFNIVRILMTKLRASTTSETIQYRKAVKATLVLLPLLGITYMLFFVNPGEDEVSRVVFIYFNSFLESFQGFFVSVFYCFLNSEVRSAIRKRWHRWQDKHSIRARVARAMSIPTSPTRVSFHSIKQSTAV
# D(2) dopamine receptor = D(2) dopamine receptor (Homo sapiens, UniProt P14416); test: Binding affinity to dopamine D2 receptor
# Sequence of D(2) dopamine receptor (P14416 whole entry): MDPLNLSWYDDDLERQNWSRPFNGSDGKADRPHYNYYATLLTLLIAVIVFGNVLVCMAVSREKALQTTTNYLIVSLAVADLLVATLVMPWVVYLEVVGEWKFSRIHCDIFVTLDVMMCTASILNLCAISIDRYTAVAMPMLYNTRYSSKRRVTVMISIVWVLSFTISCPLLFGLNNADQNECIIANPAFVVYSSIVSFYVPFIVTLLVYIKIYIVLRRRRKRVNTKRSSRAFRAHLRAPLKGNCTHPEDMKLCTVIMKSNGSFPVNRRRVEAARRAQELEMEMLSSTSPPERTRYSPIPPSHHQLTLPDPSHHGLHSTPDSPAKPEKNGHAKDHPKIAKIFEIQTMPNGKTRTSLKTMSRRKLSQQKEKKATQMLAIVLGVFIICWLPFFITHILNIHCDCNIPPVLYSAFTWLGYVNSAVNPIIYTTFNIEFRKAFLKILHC
# [4] = target: T1, Corticotropin-releasing factor receptor 1; test: Displacement of [125I]Tyr0-ovine CRF from CRF1 receptor in rat cortical membrane by gamma counting; assay type: cell membranes
# Outline: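 Inhibition of 125I-Tyr0-ovine-CRF binding to rat cortical membranes measured across dilutions of test drug; IC50 derived by iterative curve fitting.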
# [5] = Binding affinity to serotonin receptor
# [6] = target: T2, Corticotropin-releasing factor receptor 2 (Homo sapiens); test: Agonist activity at human cloned CRF2alpha receptor expressed in HEK293 cells; assay type: functional, cell-based
# [7] = target: T4, Corticotropin-releasing factor-binding protein (Homo sapiens, UniProt P24387); test: Binding affinity to human recombinant CRF binding protein
# T4 sequence (P24387 whole entry): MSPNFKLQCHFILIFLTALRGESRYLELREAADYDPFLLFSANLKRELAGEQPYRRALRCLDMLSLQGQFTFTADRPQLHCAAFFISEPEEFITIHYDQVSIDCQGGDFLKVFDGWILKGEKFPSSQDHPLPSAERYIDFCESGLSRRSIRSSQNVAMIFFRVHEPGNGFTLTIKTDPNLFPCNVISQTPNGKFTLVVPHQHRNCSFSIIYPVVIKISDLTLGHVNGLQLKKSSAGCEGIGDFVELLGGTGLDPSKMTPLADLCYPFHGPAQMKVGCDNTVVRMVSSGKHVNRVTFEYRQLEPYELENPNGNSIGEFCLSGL
# Vasopressin V1a receptor = Vasopressin V1a receptor (Homo sapiens, UniProt P37288); test: Binding affinity to vasopressin V1 receptor
# Sequence of Vasopressin V1a receptor (P37288 whole entry): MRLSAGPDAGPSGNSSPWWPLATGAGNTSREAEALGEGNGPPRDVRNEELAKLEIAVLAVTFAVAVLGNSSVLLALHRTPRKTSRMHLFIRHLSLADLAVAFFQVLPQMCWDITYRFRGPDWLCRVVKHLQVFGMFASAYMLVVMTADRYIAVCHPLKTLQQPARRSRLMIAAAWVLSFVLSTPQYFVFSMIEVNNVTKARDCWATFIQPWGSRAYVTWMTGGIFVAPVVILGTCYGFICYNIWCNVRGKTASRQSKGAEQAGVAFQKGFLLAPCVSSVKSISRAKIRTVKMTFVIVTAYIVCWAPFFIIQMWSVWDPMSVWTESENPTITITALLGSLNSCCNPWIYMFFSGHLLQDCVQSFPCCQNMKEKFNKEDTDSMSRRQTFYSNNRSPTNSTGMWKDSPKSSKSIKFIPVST
# [8] = target: T5, Alpha-2B adrenergic receptor (Homo sapiens, UniProt P18089); test: Binding affinity to adrenergic alpha2b receptor
# T5 sequence (P18089 whole entry): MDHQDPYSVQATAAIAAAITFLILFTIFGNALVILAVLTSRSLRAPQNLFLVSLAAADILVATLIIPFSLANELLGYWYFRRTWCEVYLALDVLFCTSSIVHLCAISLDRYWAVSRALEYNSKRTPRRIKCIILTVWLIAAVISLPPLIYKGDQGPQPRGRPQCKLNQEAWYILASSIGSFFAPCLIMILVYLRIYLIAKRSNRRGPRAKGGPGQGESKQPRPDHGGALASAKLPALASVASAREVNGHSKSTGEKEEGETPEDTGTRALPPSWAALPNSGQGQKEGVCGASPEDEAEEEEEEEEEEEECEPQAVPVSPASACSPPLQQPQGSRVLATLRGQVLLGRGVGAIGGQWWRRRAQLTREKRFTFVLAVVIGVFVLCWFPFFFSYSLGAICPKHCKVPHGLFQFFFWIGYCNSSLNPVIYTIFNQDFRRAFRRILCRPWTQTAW
SMILES,IC50 [1] [nM],inhibition in vivo at 5 mg/kg (Canis familiaris) [%],Activity [2],IC50 [3] [nM],IC50 (D(2) dopamine receptor) [nM],IC50 [4] [nM],IC50 [5] [nM],Activity [6],IC50 [7] [nM],IC50 (Vasopressin V1a receptor) [nM],IC50 [8] [nM]
COCCN(CCOC)c1nc(C)nc2c(-c3cc(C)c(OC)cc3C)c(C)nn12,38,84,inactive,15.2,> 1000,1.98,> 1000,inactive,> 1000,> 1000,> 1000
CC[C@@H](C)Nc1nc(C)nc2c(-c3c(C)cc(OC)cc3OC)c(C)nn12,110,72,inactive,3.4,> 1000,4.4,> 1000,inactive,> 1000,> 1000,> 1000
CCC(CC)Nc1nc(C)nc2c(-c3cc(F)c(OC)cc3Cl)c(C)nn12,36,97,inactive,1.2,> 1000,1,> 1000,inactive,> 1000,> 1000,> 1000
COCCN(CCOC)c1nc(C)nc2c(-c3ccc(OC)cc3C)c(C)nn12,66,75,inactive,4.7,> 1000,4.2,> 1000,inactive,> 1000,> 1000,> 1000
